Test results reported in PMC9044438 (Cell reports, 2022).

System: HCT116 cells
Assay: RNA-seq of nuclear RNA from HCT116 cells electroporated with peptide
Format: cell-based, human
Settings: 10 μM Nutlin-3a, 3 h, versus DMSO
How it was run: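 HCT116 cells were trypsinized and electroporated with 0 or 10 μM peptide into antibiotic-free McCoy's 5A (serum-free in the second run). They then went to medium with 0.1% DMSO or 10 μM Nutlin-3a, plus 200 nM peptide in peptide wells, for 3 h at 37°C. Nuclei were isolated in 0.5% NP-40 lysis buffer, and nuclear RNA was TRIzol-extracted with extra phenol/chloroform cleanup.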

## COc1ccc(C2=N[C@@H](c3ccc(Cl)cc3)[C@@H](c3ccc(Cl)cc3)N2C(=O)N2CCNC(=O)C2)c(OC(C)C)c1 [Nutlin-3a]
  expression of p53 target genes: induced expression of p53 target genes
